High-throughput results (PubChem)
N-glyco inh = N-linked glycosylation inhibition; D54 ERlucT glycosylation luciferase reporter, 24 h; percent of 100 nM tunicamycin response; 360,000 compounds, 0.23% hits; reporter increase, % at 12.5 µM;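 active = mean luciferase reporter signal, scaled so untreated is 0 and the glycosylation-blocking control 100, at or above a set limit in every replicate; inconclusive = mean reaches the limit but not every replicate does; inactive = mean below the limit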;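 note: luciferase carries N-glycosylation sites so blocking glycosylation raises the light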
AF4-AF9 inh = inhibitors of human MLL-AF4/AF9 interaction; 350,000 compounds, 0.47% hits; AlphaScreen, biotin-AF4 peptide binding to FLAG-AF9; inhibition, % at 10 µM; P42568;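 active = every replicate reaching a set inhibition limit, whatever the replicate mean, cut at about 25% in these data; inconclusive = mean inhibition reaches that limit but some replicates miss it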
Target sequence (P42568 whole entry, looked up): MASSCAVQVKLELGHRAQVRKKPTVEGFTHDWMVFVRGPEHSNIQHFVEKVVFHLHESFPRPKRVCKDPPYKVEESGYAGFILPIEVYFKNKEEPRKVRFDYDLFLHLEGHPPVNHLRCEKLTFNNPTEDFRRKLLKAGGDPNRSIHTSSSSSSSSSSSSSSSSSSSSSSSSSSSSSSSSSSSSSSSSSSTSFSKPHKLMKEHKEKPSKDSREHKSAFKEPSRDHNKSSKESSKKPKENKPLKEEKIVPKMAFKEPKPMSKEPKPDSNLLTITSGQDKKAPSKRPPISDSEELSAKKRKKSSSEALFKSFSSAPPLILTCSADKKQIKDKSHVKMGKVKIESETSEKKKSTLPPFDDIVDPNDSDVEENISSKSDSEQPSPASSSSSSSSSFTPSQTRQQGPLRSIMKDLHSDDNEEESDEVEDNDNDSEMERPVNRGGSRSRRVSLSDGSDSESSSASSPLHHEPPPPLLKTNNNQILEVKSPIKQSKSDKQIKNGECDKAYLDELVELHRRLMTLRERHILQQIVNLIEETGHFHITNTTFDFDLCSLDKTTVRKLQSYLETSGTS
Env fusion inh = HIV envelope-mediated fusion inhibition | HeLa-JRFL Env/CEM21 cell fusion, luciferase | inhibition, % at 12.3 µM | 360,000 compounds, 1.1% hits | AID 651610;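 active = mean replicate inhibition score of at least 50 and every replicate individually at or above 50; inconclusive = only one of the two criteria met; inactive = mean below 50 and not all replicates reaching 50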
FN deposit inh = fibronectin deposition inhibition. 350,000 compounds, 0.086% hits. inhibition, % at 12.6 µM. AH1F fibroblasts, Alexa488-fibronectin deposition fluorescence, overnight;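 active = mean inhibition across replicates of 30% or more, regardless of how many single replicates reach that level; inconclusive = mean under 30% yet at least half of replicates reach 30%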
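Schedule: 1 h cell adhesion before compound, then overnight fibronectin incubation; test system: AH1F fibroblast monolayer depositing Alexa488-labelled fibronectin into matrix; quantity: 10000 AH1F cells per well; probe or stimulus: fluorescent fibronectin at 24 nM final; signal: fluorescence, ex 485 nm, em 525 nm; evaluation: percent inhibition as loss of matrix-bound fibronectin fluorescence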
PAX8 reporter = lowers PAX8-driven luciferase in RMG-I cells; AID 652154; 360,000 compounds, 1.2% hits; RMG-I TPO-luciferase reporter, SteadyGlo, 24 h; inhibition, % at 12.6 µM;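 active = mean replicate inhibition at least 60% with every replicate also reaching 60%; inconclusive = only one of the two criteria is met; inactive = mean below 60% and not all replicates reaching 60%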;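 note: luciferase light reporting Pax8 driven TPO promoter activity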
EWS-Fli block = EWS/Fli transcriptional activity inhibition; A673 NR0B1-luciferase reporter, viability-normalised; inhibition, % at 12.6 µM; 350,000 compounds, 0.67% hits; AID 651661;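 active = mean inhibition of at least 50% after viability correction, with every replicate also passing that limit; inconclusive = mean reaches 50% but only one of two replicates passes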;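 note: firefly luciferase signal divided by Alamar Blue viability fluorescence both relative to DMSO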
DNA binder FP = binds DNA displacing acridine orange | AC35, µM (titrated, usually from 68 µM) | salmon sperm DNA acridine orange fluorescence polarization | shares compounds with EWS-Fli block | 640 compounds, 2% hits | AID 720586;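 active = fitted curve reaches a 35% signal fall AC35 below twice the sample's top valid tested dose, actives reach about 48 µM in these data; inactive = the rest, including activity in the rising direction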;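 note: lower polarization ratio signals compound binding to DNA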
Numbers stand for hits; 0 = inactive; ? = inconclusive; - = no result shown. Rows were chosen to be rich in hits. Some 2.5% of all compounds tested hit in one or more screens of this group.

SMILES | N-glyco inh | AF4-AF9 inh | Env fusion inh | FN deposit inh | PAX8 reporter | EWS-Fli block | DNA binder FP
c1coc(-c2nc(-c3ccco3)c(-c3ccco3)nc2-c2ccco2)c1 | 0 | - | 0 | 0 | - | - | -
c1ccc(Nc2nnc(-c3ccc4c(c3)OCO4)o2)cc1 | - | 0 | 0 | 0 | 0 | 78.9 | 0
Cc1ccc(S(=O)(=O)NCc2ccccc2)cc1C(=O)N1CCN(S(=O)(=O)c2ccccc2)CC1 | 0 | 0 | 0 | 0 | 0 | 0 | -
C[C@@H]1CN([C@@H](C)CO)C(=O)Cc2cc(NS(=O)(=O)c3ccc(F)cc3)ccc2O[C@H]1CN(C)Cc1ccc(-c2ccccc2)cc1 | - | - | 0 | - | 0 | 0 | -
O=C(C[C@H]1C[C@H]2c3cc(NC(=O)Cc4ccncc4)ccc3O[C@H]2[C@H](CO)O1)NCC1CC1 | - | 0 | 0 | 0 | 0 | 0 | -
C[C@H]1CN([C@@H](C)CO)C(=O)c2cccc(NC(=O)CCCCCC(=O)Nc3ccccc3N)c2O[C@H]1CN(C)S(=O)(=O)c1ccc(F)cc1 | - | 0 | - | - | 0 | 0 | -
O=C(c1ccc(-c2ccccc2)cc1)c1ccccc1C(=O)N1CCOCC1 | 0 | - | 0 | 0 | - | - | -
O=C(NCC[C@@H]1CC[C@@H](NC(=O)c2ccc3c(c2)OCO3)[C@H](CO)O1)Nc1cc(F)ccc1F | - | 0 | 0 | 0 | 0 | 0 | -
Cc1noc(C)c1S(=O)(=O)N(C)C[C@@H]1Oc2ccc(NS(=O)(=O)c3cn(C)cn3)cc2CC(=O)N([C@H](C)CO)C[C@H]1C | - | 0 | 0 | 0 | - | 0 | -
O=C1C(=O)N(Cc2cccs2)c2ccccc21 | 0 | 0 | 0 | 0 | 0 | 65.5 | 0
Cc1nc2cc(-c3ccc(Cl)cc3)nn2c(C)c1CCC(=O)NC(C)c1ccc2c(c1)OCCO2 (stereo not drawn) | 0 | 0 | 0 | 0 | 0 | 57 | 0
COCC(=O)Nc1ccc2c(c1)[C@@H]1C[C@@H](CC(=O)NCc3ccc(-c4ccccc4)cc3)O[C@@H](CO)[C@@H]1O2 | - | 0 | 0 | - | 0 | 60 | 0
COC(=O)Cc1[nH]n(-c2nc3ccccc3s2)c(=O)c1C(C)=Nc1ccc(C)cc1 | 0 | 0 | 0 | 0 | 0 | 77.4 | 0
CC(C)C(=O)Nc1ccc2c(c1)C(=O)N(C)[C@H]1CC[C@H](CC(=O)NC3CCCC3)O[C@H]1CO2 | - | 0 | - | 0 | 0 | 0 | -
Cc1ccsc1/C=N/Nc1ccc(C(=O)O)cc1 | 0 | 0 | 0 | 0 | 78 | 71 | 0
COc1ccccc1-c1ccc([C@H]2[C@@H](CO)N(C(=O)C3CC3)C23CN(C(C)=O)C3)cc1 | - | 0 | - | - | 0 | 0 | -
c1cncc(-c2ccc([C@@H]3[C@H]4CNC[C@@H]3N4CC3CCOCC3)cc2)c1 | - | - | - | 0 | 0 | 51 | 0
CCSc1nnc(NC(=O)C2Cc3ccccc3CN2S(=O)(=O)CC)s1 (stereo not drawn) | 0 | 0 | 0 | 0 | 0 | 0 | -
COC(=O)C[C@H]1CC[C@H]2[C@@H](COc3ccc(NC(=O)c4ccccc4)cc3C(=O)N2C)O1 | - | 0 | - | 0 | 0 | - | -
C[C@@H]1CN([C@H](C)CO)C(=O)c2cccc(NC(=O)c3cnccn3)c2O[C@H]1CN(C)C(=O)Nc1ccccc1 | - | 0 | - | - | 0 | 0 | -
CN(C)CC(=O)N1[C@@H]2c3cccc(=O)n3C[C@H]1[C@H](CO)[C@H]2C(=O)NCc1ccccc1 | - | 0 | - | - | - | 0 | -
COc1ccc2c3c([nH]c2c1)[C@H](CO)N(C(=O)NC(C)C)CC31CN(C(=O)NC(C)C)C1 | - | 0 | 0 | - | - | 0 | -
C[C@@H]1CN([C@H](C)CO)C(=O)Cc2cc(N(C)C)ccc2O[C@@H]1CN(C)Cc1ccc2c(c1)OCO2 | - | - | 0 | 0 | 0 | 0 | -
Cc1[nH]c(=S)sc1Cc1ccc(Cl)c(Cl)c1 | - | 0 | 0 | - | 0 | 78.9 | 0
Cc1ccc(C(=O)O/N=C(\N)c2ccccn2)cc1 | 0 | 0 | 62.4 | 0 | 105.1 | 51.9 | 0
SMILES | N-glyco inh | AF4-AF9 inh | Env fusion inh | FN deposit inh | PAX8 reporter | EWS-Fli block | DNA binder FP
Cc1noc(C)c1S(=O)(=O)Nc1ccc2c(c1)C(=O)N([C@@H](C)CO)C[C@H](C)[C@@H](CN(C)C(=O)Nc1ccc3c(c1)OCO3)OCCCC[C@H](C)O2 | - | 0 | 0 | - | - | 0 | -
CO[C@H]1CN(C)C(=O)c2cc(NC(=O)C3CC3)ccc2OC[C@@H](C)N(Cc2ccncc2)C[C@H]1C | - | 0 | - | 0 | 0 | 0 | -
CO[C@H](CN(C)S(=O)(=O)c1cccc(Cl)c1)[C@H](C)CN([C@@H](C)CO)S(=O)(=O)c1ccc(Cl)cc1 | - | 0 | ? | 0 | 0 | 0 | -
COC(=O)C[C@H]1C=C[C@@H](NC(=O)Nc2ccc(C(F)(F)F)cc2)[C@H](CO)O1 | - | 0 | 0 | 0 | 0 | 67 | 0
CC=Cc1ccc2n(c1=O)C[C@@H]1[C@@H](CO)[C@H](C(=O)Nc3ccccc3)N(CC)[C@H]21 (mixture of isomers) | - | 0 | - | - | - | 0 | -
CO[C@H]1CN(C)C(=O)c2ccc(NC(=O)NC(C)C)cc2OC[C@H](C)N(C(=O)C2CCC2)C[C@@H]1C | - | 0 | - | 0 | 0 | - | -
C[C@H](CO)N1C[C@H](C)[C@H](CN(C)Cc2ccncc2)Oc2ccc(NS(=O)(=O)c3ccc(Cl)cc3)cc2C1=O | - | 0 | 0 | - | 0 | 0 | -
O=C(C[C@@H]1C[C@H]2c3cc(NC(=O)CC4CC4)ccc3O[C@H]2[C@H](CO)O1)NCc1ccccc1F | - | 0 | - | 0 | - | 56 | 0
COc1ccccc1/C=C1\SC(=S)N(CCC(=O)Nc2cc(C)on2)C1=O | 0 | 0 | 0 | 0 | 0 | 52.1 | 0
Cc1sc2nc(CN3CCC(C)CC3)nc(Cl)c2c1C | - | 0 | 0 | 0 | 0 | 72.5 | 0
CC1(C)Cc2c(sc3nc(SCC(=O)NCc4ccco4)n(-c4ccccc4)c(=O)c23)CS1 | 0 | - | - | - | - | - | -
Nc1ccc2c(c1)OC1(CCCC1)O2 | 0 | 0 | 0 | 0 | 0 | 68 | 0
CCCC[C@@H]1Cc2[nH][nH]c(=O)c2[C@H](c2ccc3ccccc3c2)O1 | - | 0 | 0 | 0 | 0 | 52.4 | 0
C=CCn1c(C)nnc1SCC(=O)NC1CCCCC1 | 0 | 0 | 0 | 0 | 0 | 0 | -
Cc1ccc(-c2ccc3c(c2)O[C@@H](CN(C)C(=O)Nc2ccc(F)cc2)[C@H](C)CN([C@@H](C)CO)S3(=O)=O)cc1 | - | 0 | 0 | 0 | - | 54 | 0
O=C(C[C@@H]1CC[C@@H](NS(=O)(=O)c2ccc(F)cc2)[C@@H](CO)O1)NCc1ccncn1 | - | 0 | 0 | - | 0 | 0 | -
CN1c2ccc(C3=CCCCC3)cc2[C@H]2[C@H](CCN2C(=O)C2CCCC2)[C@@H]1CO | - | 0 | - | 0 | 0 | 0 | -
C[C@H](CO)N1C[C@H](C)[C@H](CN(C)Cc2ccc(-c3ccccc3)cc2)Oc2ccc(NC(=O)Nc3ccc(C(F)(F)F)cc3)cc2CC1=O | - | 0 | 0 | - | 0 | 0 | -
BrC(=C\c1ccccc1)/C=N/n1cnnc1 | 0 | 0 | 0 | 0 | 95 | 68 | 0
Cc1ccc2nc(N(CCCN(C)C)C(=O)c3ccc(S(=O)(=O)N4CCc5ccccc5C4)cc3)sc2c1 | 0 | 0 | 0 | - | 0 | - | -
CCc1c(C(=O)NN2C(=O)C3CCCCC3C2=O)csc1C (stereo not drawn) | 0 | 0 | 0 | - | 0 | 65 | 0
C[C@@H]1CN([C@@H](C)CO)S(=O)(=O)c2ccc(C#Cc3ccncc3)cc2O[C@H]1CN(C)C(=O)C1CCOCC1 | - | 0 | 0 | - | 0 | 70 | 0
CCN1/C(=C/C=C/c2sc3ccccc3[n+]2CC)Sc2ccccc21 | 0 | - | - | - | - | - | -
